Measurements: ChEMBL document CHEMBL3616433, “Synthesis and anti-cancer potential of the positional isomers of NOSH-aspirin (NBS-1120) a dual nitric oxide and hydrogen sulfide releasing hybrid” (Bioorg Med Chem Lett, 2015)
Activity calls are given as the source filed them. The calls are words filed in the database; no cut-off is given here.

Legend:
[1] = tested on: HCT-15; experiment: Cytotoxicity against human HCT15 cells assessed as growth inhibition after 24 hrs by MTT assay; type: functional, cell-based; details: HCT-15, 24 h
How it was run: (§1)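 Cells grown in RPMI 1640 with 10% FBS, penicillin/streptomycin, at 37°C and 5% CO2. Compounds came from 100 mM DMSO stocks, with final DMSO 1% in all media. Growth was read by colorimetric MTT kit after 24 h. IC50 came from dose-response curves. Mean ± SEM of three to five experiments, each in triplicate.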

[2] = tested on: HT-29; experiment: Cytotoxicity against human HT-29 cells assessed as growth inhibition after 24 hrs by MTT assay; type: functional, cell-based; details: HT-29, 24 h; how it was run: as §1
[3] = tested on: HT-29; experiment: Cell cycle arrest in human HT-29 cells assessed as accumulation at G0/G1 phase at 1 to 2 times IC50 after 24 hrs using propidium iodide by flow cytometry
[4] = tested on: HT-29; experiment: Cytotoxicity against human HT-29 cells assessed as reduction in PCNA expression at 50 to 500 nM after 24 hrs by ELISA relative to vehicle treated control; type: functional, cell-based
How it was run: (§2)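 HT-29 cells (1×10^6 cells/mL) exposed to a range of concentrations for 24 h. PCNA antigen was quantified by ELISA kit per the manufacturer's protocol and expressed as % of vehicle-treated cells. Mean ± SEM of 3 experiments run in duplicate; ANOVA with Tukey's test.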

[5] = tested on: HT-29; experiment: Cell cycle arrest in human HT-29 cells assessed as accumulation at G0/G1 phase at 1 to 2 times IC50 after 24 hrs using propidium iodide by flow cytometry; type: functional, cell-based
How it was run: (§3)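 HT-29 cells (0.5×10^6) treated 24 h, then trypsinized, fixed in 70% ethanol (10 min, −20°C), held in PBS/1% FBS/0.5% NP-40 on ice 5 min, and stained with propidium iodide 40 µg/mL plus RNase IIA 200 µg/mL. Flow cytometry within 30 min, >10,000 events per subset. Phase percentages were taken from DNA-content histograms. Representative of two experiments agreeing within 10%.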

[6] = tested on: HT-29; experiment: Induction of ROS generation in human HT-29 cells assessed as increase in intracellular superoxide anion level at 250 nM after 1 hr using DHE staining by flow cytometry relative to control; type: functional
How it was run: (§4)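 HT-29 cells (0.3×10^6/well) plated for 24 h, then treated 1 h. They were trypsinized, PBS-washed, and loaded with dihydroethidium (5 µM) for 30 min at 37°C in the dark. Superoxide fluorescence was measured by flow cytometry relative to basal. Mean ± SEM of three independent experiments.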

[7] = tested on: HT-29; experiment: Induction of ROS generation in human HT-29 cells assessed as increase in intracellular peroxide level at 250 nM after 1 hr using DCFDA staining by flow cytometry relative to control; type: functional
How it was run: (§5)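 Plate HT-29 cells at 0.3×10^6/well for 24 h, then treat 1 h. Trypsinize, wash in PBS, and incubate with DCFDA (10 µM) 30 min at 37°C in the dark. Read fluorescence by flow cytometry as fold over basal. Mean ± SEM of three independent experiments.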

[8] = tested on: HT-29; experiment: Cell cycle arrest in human HT-29 cells assessed as accumulation at S phase at 1 to 2 times IC50 after 24 hrs using propidium iodide by flow cytometry; type: functional, cell-based; how it was run: as §3
[9] = tested on: HT-29; experiment: Induction of apoptosis in human HT-29 cells assessed as early apoptotic cells at 50 to 500 nM after 24 hrs using annexin-V staining by flow cytometry relative to control; type: functional, cell-based
How it was run: (§6)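 HT-29 cells (0.5×10^6 cells/mL) treated 24 h, washed, and resuspended in Annexin binding buffer (HEPES pH 7.4, NaCl, CaCl2). They were stained with Annexin V-FITC (final 0.5 µg/mL) and propidium iodide (final 20 µg/mL) for 5–15 min at room temperature in the dark, then analysed by flow cytometry for early apoptotic cells. Mean ± SEM of 3 experiments in duplicate.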

[10] = tested on: HT-29; experiment: Cytotoxicity against human HT-29 cells assessed as reduction in PCNA expression at 100 to 1000 nM after 24 hrs by ELISA relative to vehicle treated control; type: functional, cell-based; how it was run: as §2
[11] = tested on: HT-29; experiment: Induction of apoptosis in human HT-29 cells assessed as early apoptotic cells at 100 to 1000 nM after 24 hrs using annexin-V staining by flow cytometry relative to control; type: functional, cell-based; how it was run: as §6
[12] = tested on: HT-29; experiment: Cell cycle arrest in human HT-29 cells assessed as accumulation at G2/M phase at 1 to 2 times IC50 after 24 hrs using propidium iodide by flow cytometry; type: functional, cell-based; details: in the assay text read “G0/G1 phase” for “G2/M phase”; how it was run: as §3
[13] = tested on: HT-29; experiment: Induction of ROS generation in human HT-29 cells assessed as increase in intracellular peroxide level at 500 nM after 1 hr using DCFDA staining by flow cytometry relative to control; type: functional; how it was run: as §5
[14] = tested on: HT-29; experiment: Induction of ROS generation in human HT-29 cells assessed as increase in intracellular superoxide anion level at 500 nM after 1 hr using DHE staining by flow cytometry relative to control; type: functional; how it was run: as §4
[15] = tested on: HT-29; experiment: Induction of apoptosis in human HT-29 cells assessed as early apoptotic cells at 100 nM after 24 hrs using annexin-V staining by flow cytometry relative to control; type: functional; how it was run: as §6
[16] = tested on: HT-29; experiment: Cell cycle arrest in human HT-29 cells assessed as reduction in G2/M phase at 100 nM after 24 hrs using propidium iodide by flow cytometry (reference value: 28.5%); type: functional; parameters: scale not given: the % may be the effect or the level left; how it was run: as §3
[17] = tested on: HT-29; experiment: Cell cycle arrest in human HT-29 cells assessed as reduction in G2/M phase at 50 nM after 24 hrs using propidium iodide by flow cytometry (reference value: 28.5%); type: functional; parameters: scale not given: the % may be the effect or the level left; how it was run: as §3
[18] = tested on: HT-29; experiment: Induction of ROS generation in human HT-29 cells assessed as increase in intracellular superoxide anion level at 50 nM after 1 hr using DHE staining by flow cytometry relative to control
[19] = tested on: HT-29; experiment: Induction of ROS generation in human HT-29 cells assessed as increase in intracellular peroxide level at 50 nM after 1 hr using DCFDA staining by flow cytometry relative to control; type: functional; how it was run: as §5
[20] = tested on: HT-29; experiment: Cell cycle arrest in human HT-29 cells assessed as accumulation at G0/G1 phase at 100 nM after 24 hrs using propidium iodide by flow cytometry (reference value: 39.6%); type: functional; how it was run: as §3
[21] = tested on: HT-29; experiment: Cytotoxicity against human HT-29 cells assessed as reduction in PCNA expression at 25 nM after 24 hrs by ELISA relative to vehicle treated control; type: functional; parameters: scale not given: the % may be the effect or the level left; how it was run: as §2
[22] = tested on: HT-29; experiment: Induction of apoptosis in human HT-29 cells assessed as early apoptotic cells at 10 nM after 24 hrs using annexin-V staining by flow cytometry relative to control; type: functional; how it was run: as §6
[23] = tested on: HT-29; experiment: Cytotoxicity against human HT-29 cells assessed as reduction in PCNA expression at 10 nM after 24 hrs by ELISA relative to vehicle treated control; type: functional; parameters: scale not given: the % may be the effect or the level left; how it was run: as §2
[24] = tested on: HT-29; experiment: Induction of apoptosis in human HT-29 cells assessed as early apoptotic cells at 50 nM after 24 hrs using annexin-V staining by flow cytometry relative to control; type: functional; how it was run: as §6
[25] = tested on: HT-29; experiment: Cell cycle arrest in human HT-29 cells assessed as reduction in S phase at 50 nM after 24 hrs using propidium iodide by flow cytometry (reference value: 31.9%); type: functional; parameters: scale not given: the % may be the effect or the level left; how it was run: as §3
[26] = tested on: HT-29; experiment: Cell cycle arrest in human HT-29 cells assessed as accumulation at G0/G1 phase at 50 nM after 24 hrs using propidium iodide by flow cytometry (reference value: 39.6%); type: functional; how it was run: as §3
[27] = tested on: HT-29; experiment: Cytotoxicity against human HT-29 cells assessed as reduction in PCNA expression at 50 nM after 24 hrs by ELISA relative to vehicle treated control; type: functional; parameters: scale not given: the % may be the effect or the level left; how it was run: as §2
[28] = tested on: HT-29; experiment: Cytotoxicity against human HT-29 cells assessed as reduction in PCNA expression at 100 nM after 24 hrs by ELISA relative to vehicle treated control; type: functional; parameters: scale not given: the % may be the effect or the level left; how it was run: as §2
[29] = tested on: HT-29; experiment: Cell cycle arrest in human HT-29 cells assessed as reduction in S phase at 100 nM after 24 hrs using propidium iodide by flow cytometry (reference value: 31.9%); type: functional; parameters: scale not given: the % may be the effect or the level left; how it was run: as §3
[30] = tested on: HT-29; experiment: Induction of apoptosis in human HT-29 cells assessed as early apoptotic cells at 25 nM after 24 hrs using annexin-V staining by flow cytometry relative to control; type: functional; how it was run: as §6
[31] = tested on: HT-29; experiment: Cytotoxicity against human HT-29 cells assessed as reduction in PCNA expression after 24 hrs by ELISA; type: functional, cell-based; how it was run: as §2

## O=C(CCCO[N+](=O)[O-])Oc1cccc(C(=O)Oc2ccc(-c3cc(=S)ss3)cc2)c1Cl
[1]
  IC50: 0.14 µM
[2]
  IC50: 0.21 µM

## O=C(CCCO[N+](=O)[O-])Oc1ccc(C(=O)Oc2ccc(-c3cc(=S)ss3)cc2)cc1Cl
[1]
  IC50: 0.33 µM
[2]
  IC50: 0.06 µM

## COc1ccc(OC(=O)CCCO[N+](=O)[O-])c(C(=O)Oc2ccc(-c3cc(=S)ss3)cc2)c1
[1]
  IC50: 0.38 µM
[2]
  IC50: 0.2 µM

## COc1ccc(C(=O)Oc2ccc(-c3cc(=S)ss3)cc2)cc1OC(=O)CCCO[N+](=O)[O-]
[1]
  IC50: 0.33 µM
[2]
  IC50: 0.43 µM

## O=C(CCCO[N+](=O)[O-])Oc1cccc(C(=O)Oc2ccc(-c3cc(=S)ss3)cc2)c1
[3]
  Activity: Active
[4]
  Activity: Active
[1]
  IC50: 0.11 µM
[5]
  Activity: Active
[2]
  IC50: 0.22 µM
[6]
  fold change (FC): 21
[7]
  fold change (FC): 15
[8]
  Activity: Active
[9]
  Activity: Active

## O=C(CCCO[N+](=O)[O-])Oc1ccc(C(=O)Oc2ccc(-c3cc(=S)ss3)cc2)cc1
[10]
  Activity: Active
[11]
  Activity: Active
[12]
  Activity: Active
[1]
  IC50: 0.38 µM
[5]
  Activity: Active
[2]
  IC50: 0.45 µM
[13]
  fold change (FC): 11
[8]
  Activity: Active
[14]
  fold change (FC): 10

## O=C(CCCO[N+](=O)[O-])Oc1ccc(Cl)cc1C(=O)Oc1ccc(-c2cc(=S)ss2)cc1
[1]
  IC50: 0.17 µM
[2]
  IC50: 0.4 µM

## O=C(CCCO[N+](=O)[O-])Oc1ccccc1C(=O)Oc1ccc(-c2cc(=S)ss2)cc1
[15]
  Activity: 78%
[16]
  Activity: 9.9%
[17]
  Activity: 20.3%
[18]
  fold change (FC): 18
[19]
  fold change (FC): 16
[20]
  Activity: 71.9%
[21]
  Activity: 65%
[22]
  Activity: 15%
[23]
  Activity: 80%
[1]
  IC50: 0.057 µM
[24]
  Activity: 65%
[25]
  Activity: 26.1%
[26]
  Activity: 53.6%
[27]
  Activity: 48%
[28]
  Activity: 20%
[29]
  Activity: 18.2%
[30]
  Activity: 35%
[31]
  Activity: Dose-dependent effect

## COc1cc(C(=O)Oc2ccc(-c3cc(=S)ss3)cc2)ccc1OC(=O)CCCO[N+](=O)[O-]
[1]
  IC50: 0.22 µM
[2]
  IC50: 0.13 µM

## CC(=O)Oc1ccccc1C(=O)O [ASPIRIN]
[1]
  IC50: > 5000 µM
[2]
  IC50: > 5000 µM
